Common to all, as to format: functional
Test [1] relates to H4. Briefly: Effect on FYVE-RFP+ vesicle intensity per cell in human H4 cells after 8 hrs relative to control. On the set-up: concentration or dose not given beside the values. In short, it runs like this: (§1)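 H4 cells stably expressing FYVE-RFP (H4-FYVE), grown in DMEM with 10% FBS, penicillin/streptomycin and 2 mM L-glutamine at 37°C, 5% CO2, seeded in 96-well plates and exposed to compound. Fixed in 4% paraformaldehyde, nuclei stained with 3 μg/ml DAPI, FYVE-RFP+ vesicles quantified by high-throughput fluorescence microscopy against DMSO control. Triplicate wells, mean ± SD.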

Test [2] has as its system H4. Description: Increase in long-lived protein degradation in human H4 cells after 24 hrs relative to control. On the set-up: concentration or dose not given beside the values.
Test [3] concerns H4. Briefly: Increase in light chain 3-GFP+ autophagosome vesicle area per cell in human H4 cells at 5.8 uM after 24 hrs by high throughput fluorescence microscopy relative to control. In short, it runs like this:
(§2)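 H4 cells stably expressing LC3-GFP, seeded in 96-well plates and exposed to compound for 24 h; screening concentrations were 3–12 μM, with rapamycin 0.22 μM and bafilomycin A1 0.40 μM. Cells fixed in 4% paraformaldehyde and stained with 3 μg/ml DAPI. Number, size and intensity of LC3-GFP spots measured by high-throughput fluorescence microscopy and expressed as percent of DMSO-treated wells. Rapamycin was the positive control. Triplicate wells, mean ± SD; experiments repeated three times.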

The test system of test [4] is H4. Description: Effect on FYVE-RFP+ vesicle intensity per cell in human H4 cells after 2 hrs relative to control. More on the design: concentration or dose not given beside the values. In short, it runs like this:
as §1

Test [5] concerns H4. Briefly: Increase in long-lived protein degradation in human H4 cells after 4 hrs relative to control. More on the design: concentration or dose not given beside the values.
Test [6] has as its system H4. Description: Increase in light chain 3-GFP+ autophagosome vesicle intensity per cell in human H4 cells at 5.8 uM after 24 hrs by high throughput fluorescence microscopy relative to control. The procedure, abridged:
(§3)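 H4 cells stably expressing LC3-GFP were grown in DMEM with 10% FBS and 2 mM L-glutamine at 37°C, 5% CO2. They were exposed to each compound for 24 h, with DMSO as negative and rapamycin as positive control. Cells were then fixed in 4% paraformaldehyde and stained with 3 μg/ml DAPI. High-throughput fluorescence imaging scored LC3-GFP spot number, size and intensity, expressed relative to DMSO. Mean ± SD of triplicates; experiments repeated three times.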

For test [7], the system named is H4. Briefly: Increase in long-lived protein degradation in human H4 cells after 2 hrs relative to control. More on the design: concentration or dose not given beside the values.
Test [8] concerns H4. Description: Increase in light chain 3-GFP+ autophagosome vesicle number per cell in human H4 cells at 5.8 uM after 24 hrs by high throughput fluorescence microscopy relative to control. In short, it runs like this:
as §3

Test [9] concerns H4. Description: Increase in long-lived protein degradation in human H4 cells after 1 hr relative to control. On the set-up: concentration or dose not given beside the values.
Test [10] deals with H4. Briefly: Effect on FYVE-RFP+ vesicle intensity per cell in human H4 cells after 4 hrs relative to control. On the set-up: concentration or dose not given beside the values. In short, it runs like this:
as §1

Test [11] deals with H4. Briefly: Induction of light chain 3-GFP level in human H4 cells at 5.8 uM after 24 hrs by high throughput fluorescence microscopy relative to control. In short, it runs like this: (§4)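 H4 cells stably expressing LC3-GFP, grown in DMEM with 10% FBS, penicillin/streptomycin and 2 mM L-glutamine at 37°C, 5% CO2. Cells were seeded in 96-well plates and exposed to library compounds at 3–12 μM for 24 h, then fixed in 4% paraformaldehyde and stained with 3 μg/ml DAPI. LC3-GFP spot number, size and intensity were measured by high-throughput fluorescence microscopy and expressed relative to DMSO. Triplicates, mean ± SD.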

For test [12], the system named is H4. Briefly: Increase in light chain 3-GFP+ autophagosome vesicle number per cell in human H4 cells at 5.1 uM after 24 hrs by high throughput fluorescence microscopy relative to control. The procedure, abridged:
as §3

Test [13] relates to H4. Description: Induction of light chain 3-GFP level in human H4 cells at 5.1 uM after 24 hrs by high throughput fluorescence microscopy relative to control. In short, it runs like this:
as §4

Test [14] concerns H4. Description: Increase in light chain 3-GFP+ autophagosome vesicle area per cell in human H4 cells at 5.1 uM after 24 hrs by high throughput fluorescence microscopy relative to control. In short, it runs like this:
as §2

Test [15] concerns H4. Briefly: Increase in light chain 3-GFP+ autophagosome vesicle intensity per cell in human H4 cells at 5.1 uM after 24 hrs by high throughput fluorescence microscopy relative to control. In short, it runs like this:
as §3

Test [16] relates to H4. Description: Induction of light chain 3-GFP level in human H4 cells at 7.4 uM after 24 hrs by high throughput fluorescence microscopy relative to control. The procedure, abridged: (§5)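 H4 cells stably expressing LC3-GFP, kept in DMEM/10% FBS at 37°C, 5% CO2, were seeded in 96-well plates and exposed to compound for 24 h. Cells were then fixed in 4% paraformaldehyde and stained with 3 μg/ml DAPI. Automated fluorescence microscopy scored the number, size and intensity of LC3-GFP spots. Values are percent of DMSO wells, in triplicate, mean ± SD. Rapamycin served as positive control.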

The test system of test [17] is H4. Briefly: Increase in light chain 3-GFP+ autophagosome vesicle intensity per cell in human H4 cells at 7.4 uM after 24 hrs by high throughput fluorescence microscopy relative to control. In short, it runs like this:
(§6)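 H4 cells stably expressing LC3-GFP, seeded in 96-well plates and exposed to compound for 24 h; fixed in 4% paraformaldehyde, nuclei stained with 3 μg/ml DAPI. Automated fluorescence microscopy scored number, size and intensity of LC3-GFP spots; values expressed relative to DMSO-treated wells, rapamycin positive control. Triplicate wells, mean ± SD; experiments repeated three times.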

Test [18] has as its system H4. Briefly: Increase in light chain 3-GFP+ autophagosome vesicle area per cell in human H4 cells at 7.4 uM after 24 hrs by high throughput fluorescence microscopy relative to control. The procedure, abridged:
as §6

For test [19], the system named is H4. Description: Decrease in FYVE-RFP+ vesicle intensity per cell in human H4 cells after 8 hrs relative to control. More on the design: concentration or dose not given beside the values. In short, it runs like this:
as §1

Test [20] concerns H4. Description: Decrease in FYVE-RFP+ vesicle intensity per cell in human H4 cells after 2 hrs relative to control. More on the design: concentration or dose not given beside the values. The procedure, abridged: as §1
Test [21] concerns H4. Briefly: Decrease in FYVE-RFP+ vesicle intensity per cell in human H4 cells after 4 hrs relative to control. More on the design: concentration or dose not given beside the values. The procedure, abridged: as §1
In test [22] the test system is H4. Briefly: Increase in light chain 3-GFP+ autophagosome vesicle number per cell in human H4 cells at 7.4 uM after 24 hrs by high throughput fluorescence microscopy relative to control. In short, it runs like this: as §5

`CCN(CC)CCCCCCCCOC(=O)c1cc(OC)c(OC)c(OC)c1`: the Activity with H4 [1] came to 78.64%; with H4 [2], 95.47%; in the test with H4 [3], 201.59%; in the test on H4 [4], 89.59%; with H4 [5], 109.05%; in the test with H4 [6] it was 229.5%. The Activity in the test on H4 [7] stood at 124.85%; with H4 [8], 170.87%; in the test on H4 [9], 106.69%; in the test on H4 [10], 74.72%; with H4 [11] it was 145.22%.
With `CC[C@H](C)[C@H](NS(=O)(=O)c1cccc2ccccc12)C(=O)N[C@H](C=O)Cc1c[nH]c2ccccc12`, the Activity with H4 [1] came to 62.34%; in the test on H4 [2], 9.4%; in the test on H4 [12], 151.1%; with H4 [4], 89.37%; in the test with H4 [5], 117.24%; with H4 [7], 136.94%. The Activity was found to be 124.74% with H4 [13]; 172.38% with H4 [14]; 134.83% in the test on H4 [9]; 64.1% in the test on H4 [10]; 199.27% with H4 [15].
As for `CC(=O)C1=C(O)[C@@H]2[C@H]3c4c[nH]c5cccc(c45)C[C@H]3C(C)(C)N2C1=O` [CYCLOPIAZONIC ACID], the Activity was 112.62% with H4 [16]; 96.32% in the test with H4 [2]; 186.44% with H4 [17]; 96.45% in the test with H4 [5]; 178.53% with H4 [18]; 33.06% in the test with H4 [19]. The Activity in the test on H4 [7] was determined as 97.66%; with H4 [20] it was 41.44%; in the test with H4 [9], 103.58%; in the test on H4 [21], 30.54%; with H4 [22], 162.66%.

The values are drawn from ChEMBL document CHEMBL1145471, “Small molecule regulators of autophagy identified by an image-based high-throughput screen” (Proc Natl Acad Sci U S A, 2007).
